For 38 molecules, Activity results are on record in ChEMBL document CHEMBL1150775, “Synthesis and evaluation of estrogen agonism of diaryl 4,5-dihydroisoxazoles, 3-hydroxyketones, 3-methoxyketones, and 1,3-diketones: a compound set forming a 4D molecular library” (J Med Chem, 2008).

Where “and” joins values, the source holds several entries; their conditions need not be identical. Identical values can stand only once.

Type in all cases: cell-based
The target of assay [1] is Estrogen receptor beta (Homo sapiens) (UniProt Q92731). Description: Activation of human estrogen receptor beta expressed in HEK293 cells at 10 uM beta-galactosidase reporter gene assay relative to 3,17-beta-estradiol. Summed up:
(§1)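 HEK293 cells seeded a day ahead in phenol-free DMEM with 5% delipidated FBS. Calcium phosphate transfection for 4 h with 5 ng ERα or ERβ expression vector, 75 ng pERE2TATA-LUC reporter and 20 ng pCMVβ control. Test compound at 10 µM (vehicle 0.1% v/v) for 24 h. Luciferase normalized to β-galactosidase. Activity = 100% × (test − vehicle)/(10 nM E2 − vehicle). Mean of ≥3 independent transfections.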

The target of assay [2] is T1, Estrogen receptor (Homo sapiens) (UniProt P03372).
T1 sequence (whole entry): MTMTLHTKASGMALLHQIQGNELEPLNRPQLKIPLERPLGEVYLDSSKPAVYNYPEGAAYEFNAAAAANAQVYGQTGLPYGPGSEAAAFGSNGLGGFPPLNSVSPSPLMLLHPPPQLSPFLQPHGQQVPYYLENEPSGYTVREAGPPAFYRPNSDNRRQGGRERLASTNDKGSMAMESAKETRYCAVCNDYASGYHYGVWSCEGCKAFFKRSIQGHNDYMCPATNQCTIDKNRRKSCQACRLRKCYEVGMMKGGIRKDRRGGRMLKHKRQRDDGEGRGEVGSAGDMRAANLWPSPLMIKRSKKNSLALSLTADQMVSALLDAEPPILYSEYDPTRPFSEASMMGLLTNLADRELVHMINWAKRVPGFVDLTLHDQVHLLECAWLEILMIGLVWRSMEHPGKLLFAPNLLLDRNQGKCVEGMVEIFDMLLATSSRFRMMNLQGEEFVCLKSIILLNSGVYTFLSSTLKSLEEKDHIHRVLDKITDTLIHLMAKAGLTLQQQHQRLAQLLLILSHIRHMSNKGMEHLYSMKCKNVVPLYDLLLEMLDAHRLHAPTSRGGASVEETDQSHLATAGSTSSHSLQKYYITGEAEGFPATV
Put plainly: Activation of human estrogen receptor alpha expressed in HEK293 cells at 10 uM beta-galactosidase reporter gene assay relative to control. The method in brief:
(§2)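 Luciferase reporter in transiently transfected HEK293 cells. Cells received 5 ng ERα or ERβ vector, ERE2-TATA luciferase reporter and pCMVβ by calcium phosphate for 4 h. Compound at 10 µM for 24 h in phenol-free medium with delipidated serum. β-Gal-normalized luciferase expressed as fold activation over vehicle (0.1% v/v). Means ± SEM of ≥3 transfections.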
(In a reporter assay the amount or activity of a reporter protein is the signal.)

Assay [3] deals with T1, Estrogen receptor (Homo sapiens). Put plainly: Activation of human estrogen receptor alpha expressed in HEK293 cells at 10 uM by beta-galactosidase reporter gene assay relative to 3,17 beta-estradiol. The method in brief:
as §1

Assay [4] shares this target. Description: Activation of human estrogen receptor alpha expressed in HEK293 cells at 10 uM in presence of ICI-182780 beta-galactosidase reporter gene assay relative to control. The method in brief:
(§3)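 Antagonism format: transfection as for the agonist assay (ERα or ERβ vector, ERE2-TATA-LUC, pCMVβ; 4 h). Medium then contained 10 µM compound plus 1000 nM ICI-182,780 or vehicle for 24 h. β-Gal-normalized luciferase given as fold activation relative to vehicle. Means ± SEM of ≥3 independent transfections.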

In assay [5] the target is Estrogen receptor beta (Homo sapiens) (UniProt Q92731). Put plainly: Activation of human estrogen receptor beta expressed in HEK293 cells at 10 uM in presence of ICI-182781 beta-galactosidase reporter gene assay relative to control. Summed up:
as §3

Assay [6] shares this target. Description: Activation of human estrogen receptor beta expressed in HEK293 cells at 10 uM beta-galactosidase reporter gene assay relative to control. Summed up: as §2

Sequence of Estrogen receptor beta (Homo sapiens) (Q92731 whole entry): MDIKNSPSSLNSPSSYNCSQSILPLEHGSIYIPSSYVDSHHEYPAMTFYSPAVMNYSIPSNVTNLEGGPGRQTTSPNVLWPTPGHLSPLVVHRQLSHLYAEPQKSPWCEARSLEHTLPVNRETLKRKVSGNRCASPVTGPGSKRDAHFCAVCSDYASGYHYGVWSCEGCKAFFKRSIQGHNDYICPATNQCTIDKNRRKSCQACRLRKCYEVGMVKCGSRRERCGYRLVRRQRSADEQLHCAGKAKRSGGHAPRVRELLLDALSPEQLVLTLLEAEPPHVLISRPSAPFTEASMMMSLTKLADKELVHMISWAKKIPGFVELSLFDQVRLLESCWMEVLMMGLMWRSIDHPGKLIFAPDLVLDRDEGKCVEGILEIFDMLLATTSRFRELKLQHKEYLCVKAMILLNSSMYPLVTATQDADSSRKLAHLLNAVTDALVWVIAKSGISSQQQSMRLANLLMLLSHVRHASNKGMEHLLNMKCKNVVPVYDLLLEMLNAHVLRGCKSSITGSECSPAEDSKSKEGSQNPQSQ

For `COC(CC(=O)Cc1cccc2ccccc12)Cc1cccc2ccccc12` (single isomer, unassigned; 64b), the Activity was 0.4% in assay [1], 26.1 in assay [2], 23.9% in assay [3] and 1.1 in assay [4].

As for `COC(CC(=O)Cc1ccccc1)Cc1ccc2ccccc2c1` (racemic), the Activity in assay [1] is 4.7%; in assay [2], 22.9; in assay [3], 48.1%; in assay [4], 1.6; in assay [5], 0.7; in assay [6] it was 4.2.

Take `O=C(CCc1ccccc1)CC(=O)Cc1ccccc1`: the Activity in assay [1] is 1.4%; in assay [2], 8.7; in assay [3], 24.3%; in assay [4] it was 1.

For `c1ccc(CCC2=NOC(CCc3ccccc3)C2)cc1` (single isomer, unassigned; 18b), the Activity in assay [1] is -0.4%; in assay [2], 126; in assay [3], 43.9%; in assay [4], 1.

On to `COC(CC(=O)Cc1ccc(F)cc1)Cc1cccc2ccccc12` (single isomer, unassigned; 62a), for which the Activity in assay [1] was -0.6%; in assay [3], 0.2%.

Consider `COC(CC(=O)Cc1cccc2ccccc12)Cc1cccc2ccccc12` (single isomer, unassigned; 64a), for which the Activity in assay [1] was -0.5%; in assay [3], 5.6%.

As to `Oc1ccc(CCC2=NOC(Cc3ccc(O)cc3)C2)cc1` (stereo unspecified), the Activity is 4.1% and 12% in assay [1]; 81.4% and 76.2% in assay [3].

Turning to `c1ccc(CCC2=NOC(c3ccccc3)C2)cc1` (single isomer, unassigned; 12a), the Activity in assay [1] was 9.8%; in assay [3] it was 16.4%.

In the case of `COC(CC(=O)Cc1ccccc1)Cc1ccccc1` (stereo unspecified), the Activity in assay [1] is 0.3%; in assay [3] it was 1.4%.

`c1ccc(CCC2=NOC(Cc3cccc4ccccc34)C2)cc1` (single isomer, unassigned; 52b): the Activity in assay [1] worked out at 6.5%; in assay [3] it was 17.2%.

`COC(CC(=O)Cc1ccccc1)c1ccccc1` (stereo unspecified): the Activity in assay [1] was -1.2%; in assay [3], 4.9%.

As for `COc1ccccc1CC(=O)CC(Cc1cccc2ccccc12)OC` (single isomer, unassigned; 63b), the results for the Activity in assay [1] and in assay [3] were -0.2% and 0.6%, respectively.

As to `O=C(CCCc1ccccc1)CC(=O)Cc1ccccc1`, the Activity in assay [1] was 4.2%; in assay [3], 27.7%.

For the molecule `COC(CC(=O)CCCc1ccccc1)Cc1ccccc1` (stereo unspecified), the figures for the Activity in assay [1] and in assay [3] were 30.4% and 24.5%, respectively.

With `O=C(CCc1ccccc1)CC(O)Cc1ccc2ccccc2c1` (single isomer, unassigned; 57a), the values for the Activity in assay [1] and in assay [3] were 6.4% and 12.4%, respectively.

Turning to `O=C(CCCc1ccccc1)CC(=O)CCc1ccccc1`, the values for the Activity in assay [1] and in assay [3] were -1.5% and 6.1%, respectively.

For `COC(CCc1ccccc1)CC(=O)Cc1ccccc1` (stereo unspecified), the Activity in assay [1] was found to be 0.2%; in assay [3] it was 12%.

In the case of `c1ccc(CCCC2=NOC(Cc3ccccc3)C2)cc1` (stereo unspecified), the Activity stood at 13.6% in assay [1] and 31.3% in assay [3].

Take `O=C(CCc1ccccc1)CC(O)Cc1ccccc1` (stereo unspecified): the Activity in assay [1] worked out at 0.4%; in assay [3], 12.8%.

On to `CS(C)=C(C(=O)CCCc1ccccc1)C(=O)c1ccccc1`, for which the Activity in assay [1] is 0%; in assay [3], -6%.

Regarding `COc1ccccc1CC(CC(=O)Cc1ccc2ccccc2c1)OC` (stereo unspecified), the Activity came to 0.1% in assay [1] and 0.2% in assay [3].

As to `c1ccc(CCC2=NOC(c3ccccc3)C2)cc1` (single isomer, unassigned; 12b), the values for the Activity in assay [1] and in assay [3] were 8.1% and 11.2%, respectively.

As to `O=C(CCc1ccccc1)CC(O)CCc1ccccc1` (stereo unspecified), the Activity in assay [1] was found to be 1%; in assay [3] it was 16.2%.

For `COC(CCc1ccccc1)CC(=O)c1ccccc1` (stereo unspecified), the Activity in assay [1] amounted to 25.8%; in assay [3], 38.1%.

With `CS(C)=C(C(=O)CCc1ccccc1)C(=O)c1ccccc1`, the Activity in assay [1] is 3.3%; in assay [3], -2.5%.

As for `Oc1ccc(CC2CC(CCc3ccccc3O)=NO2)cc1` (single isomer, unassigned; 75b), the Activity in assay [1] is 0.6%; in assay [3], 6.2%.

Regarding `COC(CC(=O)CCc1ccccc1)Cc1ccc(F)cc1` (stereo unspecified), the Activity in assay [1] was determined as 11.2%; in assay [3], 33.1%.

With `O=C(CCc1ccccc1)CC(O)Cc1ccc(F)cc1` (stereo unspecified), the values for the Activity in assay [1] and in assay [3] were 5.7% and 30.1%, respectively.

Turning to `c1ccc(CC2=NOC(Cc3ccccc3)C2)cc1` (single isomer, unassigned; 14b), the results for the Activity in assay [1] and in assay [3] were 0.3% and 0%, respectively.

`c1ccc(CCC2=NOC(Cc3ccccc3)C2)cc1` (single isomer, unassigned): the Activity in assay [1] came to 1.1%; in assay [3] it was 68.4%.

`O=C(CC(O)Cc1ccccc1)c1ccccc1` (stereo unspecified): the Activity in assay [1] amounted to 16.9%; in assay [3], 5.3%.

Consider `O=C(CCCc1ccccc1)CC(O)c1ccccc1` (single isomer, unassigned; 24b), for which the figures for the Activity in assay [1] and in assay [3] were 28.2% and 59.3%, respectively.

With `COc1ccc(CC2CC(CCc3ccccc3)=NO2)cc1` (single isomer, unassigned; 50a), the Activity in assay [1] amounted to 10.6%; in assay [3], 0.8%.

`c1ccc(CCCC2=NOC(CCc3ccccc3)C2)cc1` (stereo unspecified): the Activity in assay [1] was 15.5%; in assay [3] it was 67.6%.

For the molecule `CS(C)=C(C(=O)Cc1ccccc1)C(=O)Cc1ccccc1`, the results for the Activity in assay [1] and in assay [3] were -0.4% and 0.5%, respectively.

Turning to `Oc1ccccc1CCC1=NOC(Cc2ccc(F)cc2)C1` (single isomer, unassigned; 73b), the results for the Activity in assay [1] and in assay [3] were -2.4% and 11.1%, respectively.

As to `O=C(CCc1ccccc1)CC(O)Cc1ccc2ccccc2c1` (single isomer, unassigned; 57b), the Activity in assay [1] and in assay [3] was 20.1% each time.

On to `c1ccc(CCC2=NOC(Cc3ccc4ccccc4c3)C2)cc1` (single isomer, unassigned; 53b), for which the Activity stood at 3.8% in assay [1] and 13% in assay [3].
